Assay results taken from ChEMBL document CHEMBL2413033, “Design and synthesis of novel series of 5-HT6 receptor ligands having indole, a central aromatic core and 1-amino-4 methyl piperazine as a positive ionizable group” (Bioorg Med Chem, 2013).

Key:
Assay type in all cases: functional, cell-based
[1] = biological target: T1, 5-hydroxytryptamine receptor 6 (Homo sapiens, UniProt P50406); assay: Antagonist activity at human recombinant 5HT6 receptor expressed in HEK293 cells assessed as inhibition of 5HT-induced cAMP accumulation at 10 uM pretreated for 10 mins before 5HT addition measured after 1 hr relative to control
T1 sequence (P50406 whole entry): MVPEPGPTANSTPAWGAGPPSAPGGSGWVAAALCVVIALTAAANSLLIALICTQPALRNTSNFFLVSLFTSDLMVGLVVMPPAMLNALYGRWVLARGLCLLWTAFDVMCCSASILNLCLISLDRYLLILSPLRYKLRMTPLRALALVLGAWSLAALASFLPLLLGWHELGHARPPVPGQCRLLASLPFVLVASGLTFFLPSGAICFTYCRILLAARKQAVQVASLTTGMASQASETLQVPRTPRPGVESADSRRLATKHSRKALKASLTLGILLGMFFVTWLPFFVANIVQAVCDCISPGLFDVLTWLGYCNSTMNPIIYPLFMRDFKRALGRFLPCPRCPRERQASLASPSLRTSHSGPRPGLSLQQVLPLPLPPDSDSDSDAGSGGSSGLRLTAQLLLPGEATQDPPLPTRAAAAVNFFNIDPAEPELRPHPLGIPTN
Procedure, shortened: (§1)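 Cells kept at 37 °C under 5% CO2/95% air were suspended in PBS with 2 mM IBMX. They were pretreated with compound (or not) for 10 min, then stimulated with 5-HT for 30 min. HTRF cAMP detection used d2-labelled cAMP and cryptate-labelled anti-cAMP antibody, 1 h at room temperature. Read-out was excitation 314 nm, emission 668 and 620 nm. Results are percent inhibition versus untreated controls.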

[2] = biological target: 5-hydroxytryptamine receptor 7 (Homo sapiens) (UniProt P34969); assay: Antagonist activity at human recombinant 5HT7 receptor expressed in HEK293 cells assessed as inhibition of 5HT-induced cAMP accumulation at 10 uM pretreated for 10 mins before 5HT addition measured after 1 hr relative to control; procedure, shortened: as §1
Sequence of 5-hydroxytryptamine receptor 7 (Homo sapiens) (P34969 whole entry): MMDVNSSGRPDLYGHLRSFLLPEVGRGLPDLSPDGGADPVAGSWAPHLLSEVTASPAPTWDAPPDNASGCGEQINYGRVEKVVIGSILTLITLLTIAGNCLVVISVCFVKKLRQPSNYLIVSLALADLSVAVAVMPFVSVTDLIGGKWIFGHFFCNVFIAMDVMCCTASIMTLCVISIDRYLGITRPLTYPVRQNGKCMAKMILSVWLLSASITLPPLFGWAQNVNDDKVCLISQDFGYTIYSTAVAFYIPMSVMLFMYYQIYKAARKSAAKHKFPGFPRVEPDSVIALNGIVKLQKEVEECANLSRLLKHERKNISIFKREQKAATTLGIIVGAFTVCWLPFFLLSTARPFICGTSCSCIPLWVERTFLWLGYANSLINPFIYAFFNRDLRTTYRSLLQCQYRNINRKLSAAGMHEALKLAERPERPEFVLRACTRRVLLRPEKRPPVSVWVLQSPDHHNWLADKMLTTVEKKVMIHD

[3] = biological target: 5-hydroxytryptamine receptor 4 (Homo sapiens) (UniProt Q13639); assay: Antagonist activity at human recombinant 5HT4 receptor expressed in HEK293 cells assessed as inhibition of 5HT-induced cAMP accumulation at 10 uM pretreated for 10 mins before 5HT addition measured after 1 hr relative to control; procedure, shortened: as §1
Sequence of 5-hydroxytryptamine receptor 4 (Homo sapiens) (Q13639 whole entry): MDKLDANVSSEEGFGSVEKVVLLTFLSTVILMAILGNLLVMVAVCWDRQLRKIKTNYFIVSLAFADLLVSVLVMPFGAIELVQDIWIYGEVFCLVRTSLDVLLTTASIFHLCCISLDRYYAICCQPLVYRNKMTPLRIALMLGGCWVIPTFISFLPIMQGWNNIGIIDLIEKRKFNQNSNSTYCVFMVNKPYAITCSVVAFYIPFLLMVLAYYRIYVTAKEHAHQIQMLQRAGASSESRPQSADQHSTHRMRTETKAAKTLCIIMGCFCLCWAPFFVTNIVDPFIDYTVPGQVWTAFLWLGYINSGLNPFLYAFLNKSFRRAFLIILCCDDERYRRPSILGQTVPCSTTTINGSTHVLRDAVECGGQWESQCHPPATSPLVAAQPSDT

[4] = biological target: T1, 5-hydroxytryptamine receptor 6; assay: Antagonist activity at human recombinant 5HT6 receptor expressed in HEK293 cells assessed as inhibition of 5HT-induced cAMP accumulation pretreated for 10 mins before 5HT addition measured after 1 hr; procedure, shortened: as §1

| Structure (SMILES) | inhibition [1] [%] | inhibition [2] [%] | inhibition [3] [%] | IC50 [4] [nM] |
| --- | --- | --- | --- | --- |
| CN1CCN(/N=C/c2c(-c3ccccc3)n(S(=O)(=O)c3ccc4ccccc4c3)c3ccccc23)CC1 | 39.6 | – | – | – |
| CC(C)c1ccc(S(=O)(=O)n2c(-c3ccccc3)c(/C=N/N3CCN(C)CC3)c3ccccc32)cc1 | 35.4 | – | – | – |
| CN1CCN(/N=C/c2c(-c3ccccc3)n(S(=O)(=O)c3ccc(OC(F)(F)F)cc3)c3ccccc23)CC1 | 38.7 | – | – | – |
| Cc1c(/C=N/N2CCN(C)CC2)c2ccccc2n1S(=O)(=O)c1ccc(Cl)c2nonc12 | 27.2 | – | – | – |
| Cc1c(/C=N/N2CCN(C)CC2)c2ccccc2n1S(=O)(=O)c1ccc(-c2ccc(Cl)cc2)cc1 | 0.1 | – | – | – |
| CN1CCN(/N=C/c2c(-c3ccccc3)n(S(=O)(=O)c3ccc(I)cc3)c3ccccc23)CC1 | 24.3 | – | – | – |
| COc1ccc(NS(=O)(=O)c2ccc(I)cc2)cc1N1CCN(C)CC1 | – | 5 | 5.8 | – |
| COc1ccc(S(=O)(=O)n2c(-c3ccccc3)c(/C=N/N3CCN(C)CC3)c3ccccc32)cc1 | 31.2 | – | – | – |
| CN1CCN(/N=C/c2c(-c3ccccc3)n(S(=O)(=O)Cc3ccccc3)c3ccccc23)CC1 | 36.5 | – | – | – |
| Cc1c(C)c(S(=O)(=O)n2c(-c3ccccc3)c(/C=N/N3CCN(C)CC3)c3ccccc32)c(C)c2c1OC(C)(C)C2 | 22.4 | – | – | – |
| CN1CCN(/N=C/c2c(-c3ccccc3)n(S(=O)(=O)c3cn(C)cn3)c3ccccc23)CC1 | 67.4 | 46.4 | 31.1 | 3600 |
| CN1CCN(/N=C/c2c(-c3ccccc3)n(S(=O)(=O)c3cccc4ccccc34)c3ccccc23)CC1 | 54 | 5 | 9.4 | 6600 |
| COc1cc(C)c(Cl)cc1S(=O)(=O)n1c(-c2ccccc2)c(/C=N/N2CCN(C)CC2)c2ccccc21 | 55.3 | 72.8 | 13 | 7400 |
| Cc1c(/C=N/N2CCN(C)CC2)c2ccccc2n1S(=O)(=O)c1ccc(-c2ccccc2)cc1 | 15.1 | – | – | – |
| Cc1c(/C=N/N2CCN(C)CC2)c2ccccc2n1S(=O)(=O)c1ccc(/N=N/c2ccc(N(C)C)cc2)cc1 | 16.1 | – | – | – |
| CN1CCN(/N=C/c2c(-c3ccccc3)n(S(=O)(=O)c3ccc(F)cc3)c3ccccc23)CC1 | 74.2 | 28.5 | 37.3 | 2900 |
| Cc1c(/C=N/N2CCN(C)CC2)c2ccccc2n1S(=O)(=O)c1ccc(I)cc1 | 13.5 | – | – | – |

| Structure (SMILES) | inhibition [1] [%] | inhibition [2] [%] | inhibition [3] [%] | IC50 [4] [nM] |
| --- | --- | --- | --- | --- |
| CCCCN(CCCC)c1cccc2c(S(=O)(=O)n3c(C)c(/C=N/N4CCN(C)CC4)c4ccccc43)cccc12 | 44.6 | – | – | – |
| Cc1c(C)c(S(=O)(=O)n2c(-c3ccccc3)c(/C=N/N3CCN(C)CC3)c3ccccc32)c(C)c2c1OC(C)(C)CC2 | 20.6 | – | – | – |
| Cc1ccc(S(=O)(=O)n2c(C)c(/C=N/N3CCN(C)CC3)c3ccccc32)cc1 | 49.1 | – | – | – |
| CCCCN(CCCC)c1cccc2c(S(=O)(=O)n3c(-c4ccccc4)c(/C=N/N4CCN(C)CC4)c4ccccc43)cccc12 | 21.8 | – | – | – |
| CCc1ccc2ccccc2c1S(=O)(=O)n1c(C)c(/C=N/N2CCN(C)CC2)c2ccccc21 | 12.2 | – | – | – |
| Cc1c(/C=N/N2CCN(C)CC2)c2ccccc2n1S(=O)(=O)c1cccc2c(N(C)C)cccc12 | 9.5 | – | – | – |
| CN1CCN(/N=C/c2c(-c3ccccc3)n(S(=O)(=O)c3ccccc3)c3ccccc23)CC1 | 83.5 | 34.6 | 79.9 | 1800 |
| CCCCc1ccc(S(=O)(=O)n2c(-c3ccccc3)c(/C=N/N3CCN(C)CC3)c3ccccc32)cc1 | 14.3 | – | – | – |
| Cc1ccc(S(=O)(=O)n2c(-c3ccccc3)c(/C=N/N3CCN(C)CC3)c3ccccc32)cc1 | 33.2 | – | – | – |
| CC1CCN(CC[C@H]2CCCN2S(=O)(=O)c2cccc(O)c2)CC1 | – | 104 | – | – |
| Cc1c(/C=N/N2CCN(C)CC2)c2ccccc2n1S(=O)(=O)c1ccc2ccccc2c1 | 78.9 | 17.1 | 92.2 | 2040 |
| COc1cc(C)c(Cl)cc1S(=O)(=O)n1c(C)c(/C=N/N2CCN(C)CC2)c2ccccc21 | 88.6 | 18.4 | 17.9 | 2400 |
| CN1CCN(/N=C/c2c(-c3ccccc3)n(S(=O)(=O)c3cccc4c(N(C)C)cccc34)c3ccccc23)CC1 | 85.3 | 42.2 | 65 | 1400 |
| CN1CCN(/N=C/c2c(-c3ccccc3)n(S(=O)(=O)c3ccc(Cl)cc3)c3ccccc23)CC1 | 30.5 | – | – | – |
| Cc1c(/C=N/N2CCN(C)CC2)c2ccccc2n1S(=O)(=O)c1ccc(F)cc1 | 71.7 | 12.3 | 83 | 4740 |
| Cc1c(/C=N/N2CCN(C)CC2)c2ccccc2n1S(=O)(=O)c1ccc([N+](=O)[O-])cc1 | 52.4 | – | – | – |
